ChEMBL document CHEMBL4052591, “Evaluation of Jatrophane Esters from Euphorbia spp. as Modulators of Candida albicans Multidrug Transporters” (2017)
Calls of active or inactive are those of the source. The rule behind the calls is not given here.

Key:
Candida albicans [1] = assay: Inhibition of Candida albicans CDR1 transporter expressed in Saccharomyces cerevisiae AD cells assessed as nile red accumulation at 70 uM after 30 mins by flow cytometric analysis relative to control; type: cell-based
Outline: (§1)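 S. cerevisiae AD strains overexpressing CaCdr1p (AD-CDR1) or CaMdr1p (AD-MDR1) were grown at 30 °C from OD600 0.1 to 0.25. They were resuspended as a 5% suspension in YEPD:water 1:2. Nile Red (7 μM final) was given ± inhibitor (70 μM) for 30 min at 30 °C. Accumulation was read by flow cytometry on 10 000 cells. Means ± SD, three independent experiments.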

Candida albicans [2] = assay: Inhibition of Candida albicans MDR1 transporter expressed in Saccharomyces cerevisiae AD cells assessed as nile red dye accumulation at 70 uM after 30 mins by flow cytometric analysis relative to control; type: cell-based; outline: as §1

Structure (SMILES)	inhibition (Candida albicans [1])	inhibition (Candida albicans [2])
C=C1[C@@H](OC(C)=O)[C@H]2[C@@H](OC(C)=O)[C@](C)(OC(C)=O)C[C@]2(OC(C)=O)C(=O)[C@H](C)/C=C/C(C)(C)C(=O)[C@H](OC(C)=O)[C@H]1OC(C)=O	inactive	inactive
C=C1CCC2[C@@H](/C=C(\C)C(=O)[C@@]3(OC(C)=O)C[C@H](C)[C@H](OC(C)=O)[C@@H]3[C@H]1OC(C)=O)C2(C)C (single isomer, unassigned)	inactive	inactive
C=C1[C@@H](OC(=O)C(C)C)[C@H]2[C@@H](OC(C)=O)[C@](C)(O)C[C@]2(O)C(=O)[C@@H](C)/C=C/C(C)(C)[C@H](OC(C)=O)[C@H](OC(C)=O)[C@H]1OC(=O)c1ccccc1	inactive	inactive
C=C1[C@@H](OC(C)=O)[C@H]2[C@@H](OC(C)=O)[C@](C)(OC(=O)c3cccnc3)C[C@]2(OC(C)=O)C(=O)[C@@H](C)/C=C/C(C)(C)[C@H](OC(=O)c2cccnc2)[C@H](OC(C)=O)[C@H]1OC(=O)c1ccccc1	inactive	inactive
C=C1[C@@H](OC(=O)C(C)C)[C@H]2[C@@H](OC(C)=O)[C@](C)(OC(C)=O)C[C@]2(O)C(=O)[C@@H](C)/C=C/C(C)(C)[C@H](OC(C)=O)[C@H](OC(C)=O)[C@H]1OC(=O)c1ccccc1	inactive	inactive
C=C1[C@@H](OC(C)=O)[C@H]2[C@@H](OC(C)=O)[C@](C)(O)C[C@]2(OC(C)=O)C(=O)[C@H](C)/C=C/C(C)(C)C(=O)[C@H](OC(=O)/C(C)=C/C)[C@H]1OC(C)=O	inactive	inactive
C=C1[C@@H](OC(=O)c2ccccc2)[C@H]2[C@@H](OC(C)=O)[C@](C)(O)C[C@]2(O)C(=O)[C@@H](C)/C=C/C(C)(C)[C@H](OC(C)=O)[C@H](OC(C)=O)[C@H]1OC(=O)c1cccnc1	inactive	inactive
CC(=O)O[C@H]1[C@@H](OC(C)=O)C(C)(C)/C=C/[C@H](C)C(=O)[C@@]2(OC(C)=O)C[C@@](C)(OC(C)=O)[C@H](O)[C@@H]2[C@H]2OC(=O)CC[C@@]2(OC(C)=O)[C@@H]1OC(=O)C(C)C	inactive	inactive
C=C1[C@@H](OC(C)=O)[C@H]2[C@@H](OC(C)=O)[C@](C)(O)C[C@]2(OC(C)=O)C(=O)[C@H](C)/C=C/C(C)(C)C(=O)[C@H](OC(=O)c2ccccc2)[C@H]1OC(C)=O	inactive	inactive
C=C1[C@@H](OC(C)=O)[C@H]2[C@@H](OC(C)=O)[C@](C)(OC(=O)c3cccnc3)C[C@]2(OC(C)=O)C(=O)[C@@H](C)/C=C/C(C)(C)[C@H](OC(=O)c2cccnc2)[C@H](OC(C)=O)[C@H]1OC(=O)C(C)C	inactive	inactive
C=C1[C@@H](OC(=O)C(C)C)[C@H]2[C@@H](OC(=O)C(C)C)[C@](C)(OC(C)=O)C[C@]2(O)C(=O)[C@@H](C)/C=C/C(C)(C)[C@H](OC(C)=O)[C@H](OC(C)=O)[C@H]1OC(=O)c1ccccc1	inactive	inactive
C=C1[C@@H](OC(C)=O)[C@H]2[C@@H](OC(C)=O)[C@](C)(O)C[C@]2(OC(C)=O)C(=O)[C@H](C)/C=C/C(C)(C)C(=O)[C@H](OC(=O)C(C)C)[C@H]1OC(C)=O	inactive	inactive
C=C1[C@@H](OC(=O)C(C)C)[C@H]2[C@@H](OC(C)=O)[C@@H](C)C[C@]2(O)C(=O)[C@@H](C)/C=C/C(C)(C)[C@H](OC(C)=O)[C@H](OC(C)=O)[C@H]1OC(=O)c1ccccc1	inactive	inactive
C=C1[C@@H](OC(=O)C(C)C)[C@H]2[C@@H](OC(=O)c3ccccc3)[C@](C)(OC(C)=O)C[C@]2(O)C(=O)[C@@H](C)/C=C/C(C)(C)[C@H](OC(C)=O)[C@H](OC(C)=O)[C@H]1OC(=O)C(C)C	inactive	inactive
C=C1[C@@H](OC(C)=O)[C@H]2[C@@H](OC(C)=O)[C@](C)(OC(C)=O)C[C@]2(OC(C)=O)C(=O)[C@H](C)/C=C/C(C)(C)C(=O)[C@H](OC(=O)/C(C)=C/C)[C@H]1OC(C)=O	inactive	inactive
CC(=O)O[C@H]1[C@@H](OC(C)=O)C(C)(C)/C=C/[C@@](C)(O)C(=O)[C@@]2(OC(C)=O)C[C@@](C)(OC(C)=O)[C@H](OC(C)=O)[C@@H]2[C@H]2OC(=O)CC[C@@]2(OC(C)=O)[C@@H]1OC(=O)C(C)C	inactive	inactive
C=C1[C@@H](OC(=O)c2ccccc2)[C@H]2[C@@H](O)[C@](C)(OC(C)=O)C[C@]2(O)C(=O)[C@@H](C)/C=C/C(C)(C)[C@H](OC(C)=O)[C@H](OC(C)=O)[C@H]1OC(=O)c1ccccc1	inactive	inactive
C=C1[C@@H](OC(C)=O)[C@H]2[C@@H](OC(=O)c3ccccc3)[C@@H](C)C[C@]2(O)[C@H](O)[C@H](C)/C=C/C(C)(C)C(=O)[C@H](OC(C)=O)[C@H]1OC(C)=O	inactive	inactive
C=C1[C@@H](OC(=O)C(C)C)[C@H]2[C@@H](OC(C)=O)[C@](C)(OC(=O)c3cccnc3)C[C@]2(O)C(=O)[C@@H](C)/C=C/C(C)(C)[C@H](OC(=O)c2cccnc2)[C@H](OC(C)=O)[C@H]1OC(=O)c1ccccc1	inactive	inactive
C=C1[C@@H](OC(C)=O)[C@H]2[C@@H](OC(=O)c3ccccc3)[C@@H](C)C[C@]2(O)[C@H](OC(C)=O)[C@H](C)/C=C/[C@@](C)(CO)C(=O)[C@H](O)[C@H]1OC(C)=O	inactive	inactive
C=C1[C@@H](OC(=O)c2ccccc2)[C@H]2[C@@H](O)[C@](C)(OC(C)=O)C[C@]2(O)C(=O)[C@@H](C)/C=C/C(C)(C)[C@H](OC(C)=O)[C@H](O)[C@H]1OC(=O)c1ccccc1	inactive	inactive
C=C1[C@@H](OC(C)=O)[C@H]2[C@@H](OC(C)=O)[C@](C)(OC(=O)c3cccnc3)C[C@]2(O)C(=O)[C@@H](C)/C=C/C(C)(C)[C@H](OC(=O)c2cccnc2)[C@H](OC(C)=O)[C@H]1OC(=O)c1ccccc1	inactive	inactive
CC(=O)O[C@H]1[C@@H](OC(C)=O)C(C)(C)/C=C/[C@@](C)(O)C(=O)[C@@]2(O)C[C@@](C)(OC(C)=O)[C@H](OC(C)=O)[C@@H]2[C@H]2OC(=O)CC[C@@]2(OC(=O)C(C)C)[C@@H]1OC(=O)C(C)C	inactive	inactive
C=C1[C@@H](OC(C)=O)[C@H]2[C@@H](OC(C)=O)[C@](C)(OC(C)=O)C[C@]2(OC(C)=O)C(=O)[C@H](C)/C=C/C(C)(C)C(=O)[C@H](OC(=O)c2ccccc2)[C@H]1OC(C)=O	inactive	inactive
C=C1[C@@H](OC(C)=O)[C@H]2[C@@H](OC(=O)c3ccccc3)[C@@H](C)C[C@]2(O)[C@H](O)[C@H](C)/C=C/C(C)(C)C(=O)[C@H](O)[C@H]1OC(C)=O	inactive	inactive
C=C1[C@@H](OC(=O)C(C)C)[C@H]2[C@@H](O)[C@](C)(OC(C)=O)C[C@]2(O)C(=O)[C@@H](C)/C=C/C(C)(C)[C@H](OC(C)=O)[C@H](OC(C)=O)[C@H]1OC(=O)c1ccccc1	inactive	inactive
